≈ marks a conversion by molar mass, not a printed value.
Assays:
[1] = Half life in rat; type: ADME, organism-based; details: in vivo
[2] = Drug level in rat brain at 435 ug/kg/min, iv after 1 hr; type: ADME, organism-based; details: 0.435 mg/kg, read-out: Drug uptake
[3] = Clearance in rat; type: ADME, organism-based; details: in vivo
[4] = Plasma concentration in rat at 0.2 mg/kg/min, iv after 20 mins; type: ADME, organism-based; set-up: route intravenous
in vivo = details: rat, brain/plasma, iv, 0.435 mg/kg
[5] = Plasma concentration in rat at 0.6 mg/kg/min, iv after 20 mins; type: ADME, organism-based; set-up: route intravenous
[6] = Aqueous solubility at pH 5.2; type: physicochemical
Method in brief: (§1)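 Solubility measured in buffered aqueous solution at the pH stated for each line and expressed as mg/mL. Solid samples were checked by microscopy under plain polarized light and were crystalline; the specific crystal form was not determined.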

[7] = Plasma concentration in rat at 0.01 mg/kg/min, iv after 20 mins; type: ADME, organism-based; set-up: route intravenous
[8] = Drug level in rat plasma at 435 ug/kg/min, iv after 1 hr; type: ADME, organism-based; details: 0.435 mg/kg
[9] = Volume of distribution in rat; type: ADME, organism-based; details: in vivo
[10] = Aqueous solubility at pH 7.4; type: physicochemical; method in brief: as §1
[11] = Plasma concentration in rat at 0.06 mg/kg/min, iv after 20 mins; type: ADME, organism-based; set-up: route intravenous
[12] = Plasma concentration in rat at 0.03 mg/kg/min, iv after 20 mins; type: ADME, organism-based; set-up: route intravenous
[13] = Aqueous solubility at pH 7.2; type: physicochemical; method in brief: as §1

half-life [1] [h]	concentration at 1 h [2] [µM]	clearance [3] [mL/min/kg]	concentration at 20 min [4] [µM]	Kp at 1 h (in vivo)	concentration at 20 min [5] [µM]	solubility [6] [µg/mL]	concentration at 20 min [7] [µM]	concentration at 1 h [8] [µM]	Vd [9] [L/kg]	solubility [10] [µg/mL]	concentration at 20 min [11] [µM]	concentration at 20 min [12] [µM]	solubility [13] [µg/mL]	SMILES
1.1	13.7	59	4.9	0.58	9.62	1400 (≈ 4050 µM)	0.185	23.4	3.4	110 (≈ 318 µM)	1.78	0.651	–	OC(c1cccnc1)(c1cccnc1)C(c1ccccc1)N1CCCC1 (stereo not given)
–	–	–	–	–	–	–	–	–	–	5.4 (≈ 15 µM)	–	–	–	OC(c1cccnc1)(c1cccnc1)C(c1ccccc1)N1CCCCC1 (stereo not given)
–	–	–	–	–	–	–	–	–	–	–	–	–	43 (≈ 119 µM)	OC(c1cccnc1)(c1cccnc1)C(c1ccccc1)N1CCOCC1 (stereo not given)
